Experiment [1] relates to Rattus norvegicus. As to the kind of experiment: Antihyperglycemic activity in Sprague-Dawley albino rat streptozotocin-induced beta-cell damaged diabetic model assessed as decrease of blood glucose level at 100 mg/kg, po administered 30 mins before glucose challenge measured after 24 hrs by glucometer. It counts as functional. More on the design: scale not given: the % may be the effect or the level left. The gist of the method:
(§1)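 Rats were made diabetic with streptozotocin 60 mg/kg ip in 100 mM citrate pH 4.5 after an overnight fast. Animals with glucose 144–270 mg/dl at 48 h were used, 5–6 per group. Compounds were given 100 mg/kg orally in 1.0% gum acacia. Sucrose 2.5 g/kg followed 30 min later. Glucose was read by glucostrips up to 300 min and at 24 h. Non-responders were excluded. Percent activity came from AUC versus control.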

Experiment [2] can be described thus: Inhibition of alpha-glucosidase at 100 uM after 3 mins. A digest of the protocol:
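α-Glucosidase (0.1 mg/mL, purified) was assayed in 67 mM sodium phosphate pH 6.8 with 1.0 mg/mL glutathione. The reaction was started with 3.0 mg/mL pNPG and followed at 405 nm every 30 s for 3 min.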

The species named for experiment [3] is Mus musculus. As to the kind of experiment: Antihyperglycemic activity in C57BL/KsBom-db db/db mouse assessed as decrease in blood glucose AUC level measured on day 5 by oral glucose tolerance test (reference value: 30730 +/- 3687 %). Also on record: scale not given: the % may be the effect or the level left. The class given is functional.
Experiment [4] can be described thus: Inhibition of glycogen phosphorylase assessed as inositol phosphate release after 30 mins. The gist of the method: (§2)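 Glycogen phosphorylase was incubated with glycogen, glucose-1-phosphate, NaF and 5′-AMP for 30 min at 37 °C. The reaction was stopped with 10% TCA and 0.1 M sodium acetate. Samples were held overnight at 4 °C, then released Pi was measured.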

For experiment [5], the system named is Rattus norvegicus. As to the kind of experiment: Antihyperglycemic activity in Sprague-Dawley albino rat streptozotocin-induced beta-cell damaged diabetic model assessed as decrease of blood glucose level at 100 mg/kg, po administered 30 mins before glucose challenge measured after 5 hrs by glucometer. The class given is functional. More on the design: scale not given: the % may be the effect or the level left. A digest of the protocol:
as §1

A short description of experiment [6]: Inhibition of glycogen phosphorylase assessed as […] phosphate release at 100 uM after 30 mins. A digest of the protocol:
as §2

Experiment [7] has as its system Rattus norvegicus. As to the kind of experiment: Antidyslipidemic activity in Charles Foster rat assessed as reduction of Triton WR-1339-induced increase of blood total cholesterol level at 100 mg/kg, po after 18 hrs. More on the design: scale not given: the % may be the effect or the level left. The class given is functional. The gist of the method: (§3)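 Hyperlipidemia induced by Triton WR-1339, 400 mg/kg ip, in adult male Charles Foster rats (200–225 g), five per group. Compounds were macerated in 0.2% w/v gum acacia, suspended in water and given 100 mg/kg po together with triton. Plasma was obtained by centrifugation at 2500g, 4 °C, 10 min and diluted 1:3 in saline. TC, PL and TG were measured by enzymatic methods.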

The species entered for experiment [8] is Mus musculus. The experiment can be described thus: Antihyperglycemic activity in C57BL/KsBom-db db/db mouse assessed as decrease in blood glucose AUC level measured on day 10 by oral glucose tolerance test (reference value: 32480 +/- 5098 %). The class given is functional. Also on record: scale not given: the % may be the effect or the level left.
Experiment [9] addresses Dipeptidyl peptidase 4 (Homo sapiens) (UniProt P27487). The experiment can be described thus: Inhibition of DPP4 at 100 uM after 15 mins by spectrofluorimeter. The gist of the method: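 DPP-IV activity was measured at 37 °C as Gly-Pro-AMC (30 µM) cleavage in Tris–HCl pH 7.4 with test compound. Fluorescence was read at excitation 355 nm and emission 460 nm. The initial rate was taken over the first 15 min.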

For experiment [10], the system named is Rattus norvegicus. As to the kind of experiment: Antidyslipidemic activity in Charles Foster rat assessed as reduction of Triton WR-1339-induced increase of blood phospholipid level at 100 mg/kg, po after 18 hrs. The class given is functional. Also on record: scale not given: the % may be the effect or the level left. The gist of the method:
as §3

The target of experiment [11] is T1, Tyrosine-protein phosphatase non-receptor type 1 (Homo sapiens) (UniProt P18031).
T1 sequence (whole entry): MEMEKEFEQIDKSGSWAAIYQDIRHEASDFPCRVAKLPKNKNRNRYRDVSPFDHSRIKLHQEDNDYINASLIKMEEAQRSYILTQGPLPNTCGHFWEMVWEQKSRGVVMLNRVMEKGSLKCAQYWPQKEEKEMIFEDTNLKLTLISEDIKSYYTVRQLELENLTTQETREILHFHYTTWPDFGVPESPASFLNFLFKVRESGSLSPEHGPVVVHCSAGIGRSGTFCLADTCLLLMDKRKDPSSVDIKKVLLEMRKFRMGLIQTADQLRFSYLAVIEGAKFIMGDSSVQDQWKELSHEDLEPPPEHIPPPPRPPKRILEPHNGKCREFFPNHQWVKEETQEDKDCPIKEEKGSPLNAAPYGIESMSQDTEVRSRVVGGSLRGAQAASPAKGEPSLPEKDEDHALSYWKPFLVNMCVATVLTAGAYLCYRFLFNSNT
The experiment can be described thus: Inhibition of PTP1B assessed as p-nitrophenolate ion production at 100 uM pretreated for 10 mins measured after 30 mins. The gist of the method: (§4)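 PTP1B was preincubated 10 min with compound, with and without 0.01% Triton X-100. Substrate was 10 mM pNPP in 50 mM HEPES pH 7.0 with 1 mM DTT and 2 mM EDTA. After 30 min at 37 °C the reaction was stopped with 0.1 N NaOH and A410 was read. Product was calculated with ε 1.78×10⁴ M⁻¹cm⁻¹. Sodium orthovanadate served as standard. IC50 came from dose–response curves.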

Experiment [12] deals with Rattus norvegicus. As to the kind of experiment: Antihyperglycemic activity in po dosed Sprague-Dawley albino rat streptozotocin-induced beta-cell damaged diabetic model assessed as decrease of blood glucose level […] measured after 24 hrs by glucometer. The class given is functional.
The test system of experiment [13] is Rattus norvegicus. As to the kind of experiment: Antidyslipidemic activity in Charles Foster rat assessed as reduction of Triton WR-1339-induced increase of blood triglyceride level at 100 mg/kg, po after 18 hrs. More on the design: scale not given: the % may be the effect or the level left. It counts as functional. The gist of the method:
as §3

Experiment [14] concerns the target T2, Glucose-6-phosphatase catalytic subunit 1 (Homo sapiens) (UniProt P35575).
T2 sequence (whole entry): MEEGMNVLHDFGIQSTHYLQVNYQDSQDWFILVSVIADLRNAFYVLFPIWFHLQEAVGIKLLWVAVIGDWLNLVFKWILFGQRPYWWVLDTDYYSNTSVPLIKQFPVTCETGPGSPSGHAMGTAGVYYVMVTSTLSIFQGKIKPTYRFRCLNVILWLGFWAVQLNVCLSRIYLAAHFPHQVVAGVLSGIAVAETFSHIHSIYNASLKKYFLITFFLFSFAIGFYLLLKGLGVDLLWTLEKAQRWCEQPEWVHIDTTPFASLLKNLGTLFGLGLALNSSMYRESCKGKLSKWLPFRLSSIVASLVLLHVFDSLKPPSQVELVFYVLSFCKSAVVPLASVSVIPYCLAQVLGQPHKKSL
As to the kind of experiment: Inhibition of glucose-6-phosphatase assessed as inositol phosphate release at 100 uM after 30 mins. As to conditions: in the assay text read “inorganic phosphate” for “inositol phosphate”. A digest of the protocol: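 Glucose-6-phosphatase was assayed in 0.3 M citrate pH 6.0 with 28 mM EDTA, 14 mM NaF, 200 mM glucose-6-phosphate and enzyme protein. After 30 min at 37 °C the reaction was stopped with 10% TCA. Activity was expressed as µmol Pi released per min per mg protein.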

Experiment [15] has as its system Rattus norvegicus. As to the kind of experiment: Antihyperglycemic activity in Charles Foster-Wistar albino rat sucrose loaded model assessed as decrease of blood glucose level at 100 mg/kg, po administered 30 mins before glucose challenge measured up to 120 mins by glucometer. The class given is functional. More on the design: scale not given: the % may be the effect or the level left. As to conditions: in the assay text read “Sprague-Dawley” for “Charles Foster-Wistar”. A digest of the protocol:
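Sprague–Dawley male rats with blood glucose 60–80 mg/dl, 5–6 per group, received 100 mg/kg orally as a suspension in 1.0% gum acacia; controls received vehicle. Sucrose 10.0 g/kg was given orally 30 min later. Glucose was read by glucometer at 30, 60, 90 and 120 min. Food was withheld. Percent activity came from AUC versus control.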

For experiment [16], the target named is T3, Tyrosine-protein phosphatase non-receptor type 1 (Homo sapiens, UniProt P18031).
T3 sequence (P18031 whole entry): T1 sequence (whole entry)
As to the kind of experiment: Inhibition of PTP1B assessed as p-nitrophenolate ion production pretreated for 10 mins measured after 30 mins. A digest of the protocol: as §4

The text below walks through data of ChEMBL document CHEMBL1165941, “Design and synthesis of 2,4-disubstituted polyhydroquinolines as prospective antihyperglycemic and lipid modulating agents” (Bioorg Med Chem, 2010).

The structures appear in SMILES notation. Calls of active or inactive are those of the source. The calls are words filed in the database; no cut-off is given here.

Chain of Dipeptidyl peptidase 4 (Homo sapiens) (P27487 whole entry, looked up): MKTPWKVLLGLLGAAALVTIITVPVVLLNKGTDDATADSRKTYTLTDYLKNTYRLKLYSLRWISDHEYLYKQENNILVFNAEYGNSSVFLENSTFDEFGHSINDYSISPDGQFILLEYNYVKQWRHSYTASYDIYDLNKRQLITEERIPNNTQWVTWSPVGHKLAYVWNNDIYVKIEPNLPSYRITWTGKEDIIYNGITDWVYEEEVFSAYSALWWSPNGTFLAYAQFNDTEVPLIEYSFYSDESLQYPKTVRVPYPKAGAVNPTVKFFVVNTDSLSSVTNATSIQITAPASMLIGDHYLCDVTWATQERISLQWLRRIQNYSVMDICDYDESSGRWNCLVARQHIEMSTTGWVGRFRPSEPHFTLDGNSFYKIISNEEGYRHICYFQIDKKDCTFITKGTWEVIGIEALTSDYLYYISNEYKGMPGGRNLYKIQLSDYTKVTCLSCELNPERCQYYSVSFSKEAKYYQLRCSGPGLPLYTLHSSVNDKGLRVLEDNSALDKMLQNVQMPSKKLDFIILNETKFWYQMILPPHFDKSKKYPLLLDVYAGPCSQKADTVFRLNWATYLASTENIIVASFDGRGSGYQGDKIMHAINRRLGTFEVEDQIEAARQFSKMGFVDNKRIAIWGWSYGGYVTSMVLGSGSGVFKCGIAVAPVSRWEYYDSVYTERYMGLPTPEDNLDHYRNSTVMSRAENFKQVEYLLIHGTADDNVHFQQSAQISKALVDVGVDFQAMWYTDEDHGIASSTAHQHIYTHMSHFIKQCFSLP

Regarding `COc1ccc(C2C=C(C(=O)O)NC3=C2C(=O)CC(C)(C)C3)cc1` (centres undefined), the Activity in experiment [1] was 33.2%; in experiment [3] it was -17.9%; in experiment [5], 29.7%; in [7], -24.63%; in [8] it was -39.6%; in [10], -21.82%. Further, the values for the Activity in [13] and in experiment [15] were -19.34% and 42.7%, respectively. The inhibition was 11.2% in experiment [2], 78.3% in experiment [6], 5.7% in [9] and 35.4% in experiment [11]. Further, the IC50 in experiment [4] stood at 5.9 µM. The median effective dose (ED50) in experiment [12] amounted to 48.6 mg/kg. Further, the inhibition entry in experiment [14] is “inactive”.

As to `CC1(C)CC(=O)C2=C(C1)NC(C(=O)O)=CC2c1ccc(Cl)cc1` (centres undefined), the Activity in experiment [1] was 12.2%; in experiment [5], 16.6%; in experiment [7], -17.45%; in experiment [10] it was -15.38%; in experiment [13] it was -11.97%; in experiment [15], 13.7%. Moreover, the inhibition result in experiment [2], in [9] and in experiment [14] was “inactive” throughout. Also, the half-maximal inhibitory concentration (IC50) in [4] worked out at 9.7 µM. The inhibition in [6] came to 63.4%; in [11], 25.4%.

Consider `CC1(C)CC(=O)C2=C(C1)NC(C(=O)O)=CC2c1ccccc1` (centres undefined), for which the Activity in experiment [1] was 16.7%; in experiment [5], 18.3%; in [7], -8.99%; in [10] it was -7.89%; in [13], -13.86%; in experiment [15], 28.9%. Moreover, the inhibition in experiment [2] came out at 4.6%; in experiment [6], 77.3%; in experiment [9], 14.6%; in [11], 28.9%; in experiment [14] it was 17.1%. Moreover, the IC50 in experiment [4] came to 6.1 µM.

With `CC1(C)CC(=O)C2=C(C1)NC(c1ccccc1)=CC2c1ccc(F)cc1` (centres undefined), the Activity in [1] is 32.3%; in experiment [3] it was -13.2%; in [5], 29.9%; in [7], -22.45%; in [8], -32.6%; in experiment [10], -18.83%. Moreover, the Activity in [13] was -26.34%; in [15], 41.3%. Also, the inhibition entry in experiment [2] and in experiment [9] was “inactive” in each case. In addition, the inhibition was found to be 14.6% in experiment [6], 88.2% in experiment [11] and 7.38% in [14]. Moreover, the ED50 in experiment [12] was 47.3 mg/kg. In addition, in [16], the IC50 is 2900 nM.

A word on the inhibition: it is the drop in the measured response relative to a control, in per cent. A word on the IC50: it is the midpoint of a concentration-inhibition curve. For orientation: ED50 means the dose at which the effect has come halfway, by size or by number of responders.
